Assay [1] concerns Rattus norvegicus. In words: In vivo inhibition of estrogen induced changes in interuterine pressure in rats. It is filed as functional. Put shortly: (§1)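 Rats pretreated with estrogen, under urethane anesthesia; antagonist given iv; read-out is change in integrated intrauterine pressure; agonist synthetic oxytocin. Effective dose (nmol/kg) is the dose that cuts the response to 2X units of agonist to the response to 1X unit, interpolated on a semilog scale from doses above and below it. pA2 is derived assuming a 67 mL/kg distribution volume.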

Assay [2] has as its system Rattus norvegicus. Nature of the assay: (§2) Antivasopressor activity in vivo in phenoxybenzamine pre-treated rats. It is filed as functional. Put shortly:
(§3)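 Rats pretreated with phenoxybenzamine, under urethane anesthesia; antagonist given iv; agonist USP Posterior Pituitary Reference Standard; read-out is pressor response. Effective dose (nmol/kg) is the dose that cuts the response to 2X units of agonist to that of 1X unit, interpolated semilogarithmically from bracketing doses. pA2 assumes a 67 mL/kg distribution volume. SEM is given where there are ≥4 independent estimates.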

Assay [3] relates to Rattus norvegicus. Nature of the assay: Antidiuretic activity in rats as intravenous dose required for reduction of 2x agonist response to equal 1x effect in estrogen pretreated rats. It is filed as functional, Urine.
Assay [4] deals with Rattus norvegicus. In words: Antidiuretic activity in rats as intravenous dose required for reduction of 2x agonist response to equal 1x effect in hydrated rats under ethanol anesthesia; Weak partial agonist/antagonist.
Assay [5] is filed under the species Rattus norvegicus. In words: Antioxytoxic activity in vitro in isolated uteri from estrogen pretreated rats suspended in Mg supplemented Dyke-Hastings solution. It is filed as functional. The settings on record: read-out: pA2 (converted). Put shortly: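 Isolated rat uterus in bath medium with Mg2+; agonist USP Posterior Pituitary Reference Standard. pA2 is the −log of the effective molar antagonist concentration that reduces the response to a dose of agonist to the response to half that dose. It is interpolated semilogarithmically from concentrations above and below it. SEM is given where there are ≥4 independent estimates.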

The species entered for assay [6] is Rattus norvegicus. In words: Antioxytoxic activity in vitro in isolated uteri from estrogen pretreated rats suspended in Mg-free Dyke-Hastings solution. The following applies: read-out: pA2 (converted).
In assay [7] the test system is Rattus norvegicus. In words: Antiantidiuretic activity in vivo in hydrated rats under ethanol anaesthesia. Format: functional, organism-based. The following applies: Urine, read-out: pA2 (converted). Put shortly: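 Hydrated rats under ethanol anaesthesia; antagonist given iv against the USP Posterior Pituitary Reference Standard as agonist. Effective dose (nmol/kg) is the dose that cuts the response to 2x units of agonist to equal the response to 1x unit. It is estimated by interpolation on a semilog scale between doses above and below it. pA2 assumes a volume of distribution of 67 mL/kg. Where SEM is given, n ≥4 estimates.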

In assay [8] the test system is Rattus norvegicus. In words: Antioxytocic potencies (change in interuterine pressure) in vivo in estrogen pre-treated rats. Format: functional, organism-based. The following applies: read-out: pA2 (converted). In outline:
as §1

The subject of assay [9] is Rattus norvegicus. The description is as §2. It is filed as functional, organism-based. The settings on record: read-out: pA2 (converted). Put shortly:
as §3

The species named for assay [10] is Rattus norvegicus. Nature of the assay: Antidiuretic activity in rat. Format: functional, Urine.

Starred links: 1 amine or outer side, 2 acyl side, 3 side chain; linkers in the order of their positions; H or OH if unused. Positions of bridges follow the written chain, without caps; N, C: chain ends. Non-standard residues stand in square brackets, D forms with d. Residues, ends and D or L forms follow the SMILES beside them. X1 = O=C(CC1(S[*:2])CCCCC1)[*:1]; Orn = NCCC[C@H](N)C(=O)O

`CC[C@H](C)[C@@H]1NC(=O)[C@@H](Cc2ccccc2)NC(=O)CC2(CCCCC2)SSC[C@@H](C(=O)N2CCC[C@H]2C(=O)N[C@@H](CCCN=C(N)N)C(=O)NCC(N)=O)NC(=O)[C@H](CC(N)=O)NC(=O)[C@H](C(C)C)NC1=O`: the figures for the ED in the assay on Rattus norvegicus [1], in the assay with Rattus norvegicus [2] and with Rattus norvegicus [3] were 2.5 nM/kg, 17 nM/kg and 45 nM/kg, respectively.

Take `CC[C@H](C)[C@@H]1NC(=O)[C@@H](Cc2ccc(OC)cc2)NC(=O)CC2(CCCCC2)SSC[C@@H](C(=O)N2CCC[C@H]2C(=O)N[C@@H](CCCN=C(N)N)C(=O)NCC(N)=O)NC(=O)[C@H](CC(N)=O)NC(=O)[C@H](C(C)C)NC1=O`: the ED in the assay with Rattus norvegicus [1] came out at 2.4 nM/kg; in the assay on Rattus norvegicus [2] it was 1.1 nM/kg; with Rattus norvegicus [3] it was 9.4 nM/kg.

As to `CCOc1ccc(C[C@H]2NC(=O)CC3(CCCCC3)SSC[C@@H](C(=O)N3CCC[C@H]3C(=O)N[C@@H](CCCNC(N)=O)C(=O)NCC(N)=O)NC(=O)[C@H](CC(N)=O)NC(=O)[C@H](C(C)C)NC(=O)[C@H](Cc3ccccc3)NC2=O)cc1`, the ED is 1.8 nM/kg in the assay with Rattus norvegicus [1], 0.81 nM/kg with Rattus norvegicus [2] and 23 nM/kg with Rattus norvegicus [3].

As for `COc1ccc(C[C@H]2NC(=O)CC3(CCCCC3)SSC[C@@H](C(=O)N3CCC[C@H]3C(=O)N[C@@H](CCCN=C(N)N)C(=O)NCC(N)=O)NC(=O)[C@H](CC(N)=O)NC(=O)[C@H](CCC(N)=O)NC(=O)[C@H](Cc3ccccc3)NC2=O)cc1`, the ED is 1.3 nM/kg with Rattus norvegicus [1], 0.36 nM/kg in the assay with Rattus norvegicus [2] and 7.3 nM/kg with Rattus norvegicus [3].

As for `COc1ccc(C[C@H]2NC(=O)CC3(CCCCC3)SSC[C@@H](C(=O)N3CCC[C@H]3C(=O)N[C@@H](CCCN=C(N)N)C(=O)NCC(N)=O)NC(=O)[C@H](CC(N)=O)NC(=O)[C@H](C(C)C)NC(=O)[C@H](Cc3ccccc3)NC2=O)cc1`, the ED with Rattus norvegicus [1] came out at 1.9 nM/kg; with Rattus norvegicus [2] it was 0.23 nM/kg; in the assay with Rattus norvegicus [3], 1.2 nM/kg.

As to `COc1ccc(C[C@H]2NC(=O)CC3(CCCCC3)SSC[C@@H](C(=O)N3CC=C[C@H]3C(=O)N[C@@H](CCCN=C(N)N)C(=O)NCC(N)=O)NC(=O)[C@H](CC(N)=O)NC(=O)[C@H](C(C)C)NC(=O)[C@H](Cc3ccccc3)NC2=O)cc1`, the ED in the assay on Rattus norvegicus [1] came to 1.17 nM/kg; in the assay with Rattus norvegicus [2], 0.55 nM/kg; in the assay on Rattus norvegicus [3] it was 1.7 nM/kg.

For `COc1ccc(C[C@@H]2NC(=O)CC3(CCCCC3)SSC[C@@H](C(=O)N3CCC[C@H]3C(=O)N[C@@H](CCCN=C(N)N)C(=O)NCC(N)=O)NC(=O)[C@H](CC(N)=O)NC(=O)[C@H](C(C)C)NC(=O)[C@H](Cc3ccccc3)NC2=O)cc1`, the ED came to 8 nM/kg with Rattus norvegicus [1], 0.29 nM/kg in the assay with Rattus norvegicus [2] and 3.1 nM/kg in the assay with Rattus norvegicus [3].

As for `CC[C@H](C)[C@@H]1NC(=O)[C@H](Cc2ccc(OC)cc2)NC(=O)CC2(CCCCC2)SSC[C@@H](C(=O)N2CCC[C@H]2C(=O)N[C@@H](CCCN)C(=O)NCC(N)=O)NC(=O)[C@H](CC(N)=O)NC(=O)[C@H](CCC(N)=O)NC1=O` (Y(Me)IQNCP[Orn]G-NH2; linker N-5 via X1), the ED in the assay on Rattus norvegicus [1] amounted to 4.2 nM/kg; in the assay on Rattus norvegicus [2], 0.8 nM/kg; in the assay with Rattus norvegicus [3], 0.01 nM/kg.

On to `CC[C@H](C)[C@@H]1NC(=O)[C@H](Cc2ccc(OC)cc2)NC(=O)CC2(CCCCC2)SSC[C@@H](C(=O)N2CCC[C@H]2C(=O)N[C@@H](CCCN)C(N)=O)NC(=O)[C@H](CC(N)=O)NC(=O)[C@H]([C@@H](C)O)NC1=O` (Y(Me)ITNCP[Orn]-NH2; linker N-5 via X1), for which the values for the ED with Rattus norvegicus [1], in the assay with Rattus norvegicus [2] and in the assay with Rattus norvegicus [4] were 1.7 nM/kg, 7.3 nM/kg and approximately 100 nM/kg, respectively.

`CC[C@H](C)[C@@H]1NC(=O)[C@H](Cc2ccc(OC)cc2)NC(=O)CC2(CCCCC2)SSC[C@@H](C(=O)N2CCC[C@H]2C(=O)N[C@@H](CCCN)C(=O)O)NC(=O)[C@H](CC(N)=O)NC(=O)[C@H]([C@@H](C)O)NC1=O` (Y(Me)ITNCP[Orn]-OH; linker N-5 via X1): the Kb is 5.75 nM in the assay filed under Rattus norvegicus [5]; 12.9 nM in the assay filed under Rattus norvegicus [6]; approximately 5010 nM with Rattus norvegicus [7]; 20.4 nM in the assay with Rattus norvegicus [8]; 331 nM in the assay on Rattus norvegicus [9].

`CC[C@H](C)[C@@H]1NC(=O)[C@H](Cc2ccc(OC)cc2)NC(=O)CC2(CCCCC2)SSC[C@@H](C(=O)N2CCC[C@H]2C(=O)N[C@@H](CCCN)C(=O)NCC(N)=O)NC(=O)[C@H](CC(N)=O)NC(=O)[C@H]([C@@H](C)O)NC1=O` (Y(Me)ITNCP[Orn]G-NH2; linker N-5 via X1): the Kb in the assay listed under Rattus norvegicus [5] is 3.89 nM; in the assay listed under Rattus norvegicus [6], 9.55 nM; in the assay on Rattus norvegicus [7], approximately 5010 nM; with Rattus norvegicus [8], 28.2 nM; with Rattus norvegicus [9], 141 nM.

In the case of `CCOc1ccc(C[C@H]2NC(=O)CC3(CCCCC3)SSC[C@@H](C(=O)N3CCC[C@H]3C(=O)N[C@@H](CCCCN)C(=O)NCC(N)=O)NC(=O)[C@H](CC(N)=O)NC(=O)[C@H](C(C)C)NC(=O)[C@H](Cc3ccccc3)NC2=O)cc1` ([dY](Et)FVNCPKG-NH2; linker N-5 via X1) [listing 1 of 2 here], the Kb is 10.5 nM in the assay filed under Rattus norvegicus [5]; 13.5 nM in the assay listed under Rattus norvegicus [6]; 19.1 nM in the assay with Rattus norvegicus [7]; 26.9 nM with Rattus norvegicus [8]; 6.92 nM with Rattus norvegicus [9].

As for `CCOc1ccc(C[C@H]2NC(=O)CC3(CCCCC3)SSC[C@@H](C(=O)N3CCC[C@H]3C(=O)N[C@@H](CCCCN)C(=O)NCC(N)=O)NC(=O)[C@H](CC(N)=O)NC(=O)[C@H](C(C)C)NC(=O)[C@H](Cc3ccccc3)NC2=O)cc1` ([dY](Et)FVNCPKG-NH2; linker N-5 via X1) [listing 2 of 2 here], the figures for the ED with Rattus norvegicus [1], in the assay with Rattus norvegicus [2] and in the assay with Rattus norvegicus [3] were 1.9 nM/kg, 0.48 nM/kg and 1.5 nM/kg, respectively.

As for `CCOc1ccc(C[C@H]2NC(=O)CC3(CCCCC3)SSC[C@@H](C(=O)N3CCC[C@H]3C(=O)N[C@@H](CCCN=C(N)N)C(=O)NCC(N)=O)NC(=O)[C@H](CC(N)=O)NC(=O)[C@H](C(C)C)NC(=O)[C@H](Cc3ccccc3)NC2=O)cc1` ([dY](Et)FVNCPRG-NH2; linker N-5 via X1), the ED in the assay on Rattus norvegicus [1] was found to be 2.6 nM/kg; in the assay with Rattus norvegicus [2], 0.45 nM/kg; with Rattus norvegicus [3], 1.1 nM/kg.

As for `CC[C@H](C)[C@@H]1NC(=O)C(Cc2ccc(OC)cc2)NC(=O)CC(C)(C)SSC[C@@H](C(=O)N2CCC[C@H]2C(=O)N[C@@H](CCCN=C(N)N)C(=O)NCC(N)=O)NC(=O)[C@H](CC(N)=O)NC(=O)[C@H](C(C)C)NC1=O` (stereo in doubt), the ED with Rattus norvegicus [1] was determined as 1.9 nM/kg; in the assay on Rattus norvegicus [2] it was 0.23 nM/kg. This compound also registered an Activity in the assay filed under Rattus norvegicus [10] of 1.6 mg.

With `CC[C@H](C)[C@@H]1NC(=O)C(Cc2ccc(OC)cc2)NC(=O)CC(C)(C)SSC[C@@H](C(=O)N2CCC[C@H]2C(=O)N[C@@H](CCCN=C(N)N)C(=O)NCC(N)=O)NC(=O)[C@H](CC(N)=O)NC(=O)[C@H](CCC(N)=O)NC1=O` (stereo in doubt), the values for the ED in the assay on Rattus norvegicus [1] and in the assay on Rattus norvegicus [2] were 2.2 nM/kg and 0.25 nM/kg, respectively. The Activity in the assay filed under Rattus norvegicus [10] is reported as approximately 1.6 mg.

Consider `CC[C@H](C)[C@@H]1NC(=O)C(Cc2ccc(OC)cc2)NC(=O)CC2(CCCCC2)SSC[C@@H](C(=O)N2CCC[C@H]2C(=O)N[C@@H](CCCCN)C(=O)NCC(N)=O)NC(=O)[C@H](CC(N)=O)NC(=O)[C@H](CCC(N)=O)NC1=O` (stereo in doubt), for which the ED with Rattus norvegicus [1] is 4.6 nM/kg; in the assay on Rattus norvegicus [2] it was 1.5 nM/kg. This compound returned an Activity in the assay listed under Rattus norvegicus [10] of approximately 0.003 mg.

For the origin of these results see ChEMBL document CHEMBL1124668, “Solid-phase synthesis of 16 potent (selective and nonselective) in vivo antagonists of oxytocin” (J Med Chem, 1989).
